Values after ≈ are worked out from the molar mass of the structure shown. Active and inactive are the calls of the source. No cut-off for these calls is given here.
Columns and labels:
[1] = Solubility in 0.01N HCl; assay type: physicochemical
How it was run: (§1)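 Thermodynamic solubility determined in a high-throughput automated format; media 0.01 N HCl, PBS and simulated intestinal fluid.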

[2] = target: T1, Transient receptor potential cation channel subfamily V member 1 (Rattus norvegicus, UniProt O35433); test: Inhibition of rat TRPV1 expressed in CHO cells assessed as capsaicin-induced Ca2+ influx; assay type: cell-based
T1 sequence (O35433 whole entry): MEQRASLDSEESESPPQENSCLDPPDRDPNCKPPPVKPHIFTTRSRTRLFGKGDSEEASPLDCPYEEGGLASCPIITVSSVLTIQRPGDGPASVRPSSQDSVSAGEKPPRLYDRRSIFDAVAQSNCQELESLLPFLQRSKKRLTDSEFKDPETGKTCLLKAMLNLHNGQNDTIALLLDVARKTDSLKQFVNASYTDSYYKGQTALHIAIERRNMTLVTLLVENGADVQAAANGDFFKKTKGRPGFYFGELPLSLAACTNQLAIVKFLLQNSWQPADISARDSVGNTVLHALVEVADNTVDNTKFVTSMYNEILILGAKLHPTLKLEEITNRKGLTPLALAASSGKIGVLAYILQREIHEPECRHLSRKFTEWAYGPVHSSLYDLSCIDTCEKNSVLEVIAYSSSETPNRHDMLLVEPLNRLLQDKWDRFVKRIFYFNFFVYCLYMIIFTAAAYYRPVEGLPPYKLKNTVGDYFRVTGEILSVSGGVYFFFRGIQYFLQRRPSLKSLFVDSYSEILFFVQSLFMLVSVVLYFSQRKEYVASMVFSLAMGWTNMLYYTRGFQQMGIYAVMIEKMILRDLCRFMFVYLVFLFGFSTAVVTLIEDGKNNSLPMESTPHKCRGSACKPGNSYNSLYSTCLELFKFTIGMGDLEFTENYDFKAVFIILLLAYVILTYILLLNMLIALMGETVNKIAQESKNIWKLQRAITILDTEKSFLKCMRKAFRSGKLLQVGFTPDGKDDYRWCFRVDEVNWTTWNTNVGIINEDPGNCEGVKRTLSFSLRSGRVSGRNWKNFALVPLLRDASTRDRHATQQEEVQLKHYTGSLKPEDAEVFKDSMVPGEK

[3] = target: T1, Transient receptor potential cation channel subfamily V member 1; test: Inhibition of rat TRPV1 expressed in CHO cells assessed as acid-induced Ca2+ influx; assay type: cell-based
[4] = Clearance in Sprague-Dawley rat at 1 mg/kg, iv up to 6 hrs; assay type: ADME, organism-based; design: dose 1 mg/kg, route intravenous; conditions: in vivo
[5] = AUC (0 to infinity) in Sprague-Dawley rat at 1 mg/kg, iv up to 6 hrs; assay type: ADME, organism-based; design: time infinity, dose 1 mg/kg, route intravenous; conditions: plasma
[6] = Volume of distribution in Sprague-Dawley rat at 1 mg/kg, iv up to 6 hrs; assay type: ADME, organism-based; design: dose 1 mg/kg, route intravenous; conditions: in vivo, read-out: Vss
[7] = Half life in Sprague-Dawley rat at 1 mg/kg, iv; assay type: ADME, organism-based; design: dose 1 mg/kg, route intravenous; conditions: in vivo
[8] = AUC (0-inf) in Sprague-Dawley rat at 5 mg/kg, po up to 8 hrs; assay type: ADME, organism-based; design: time infinity, dose 5 mg/kg, route oral; conditions: plasma
How it was run: (§2)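 Fasted male Sprague-Dawley rats given 5 mg/kg orally as a suspension in 5% Tween 80/Oraplus; plasma sampled up to 8 h.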

[9] = Oral bioavailability in Sprague-Dawley rat at 5 mg/kg; assay type: ADME, organism-based; conditions: in vivo; how it was run: as §2
[10] = Solubility in PBS; assay type: physicochemical; how it was run: as §1
[11] = Solubility in SIF; assay type: physicochemical; how it was run: as §1
[12] = AUC (0 to infinity) in Sprague-Dawley rat at 3 mg/kg, po up to 8 hrs; assay type: ADME, organism-based; design: time infinity, dose 3 mg/kg, route oral; conditions: plasma
How it was run: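 Fasted male Sprague-Dawley rats were given a single oral dose of 3 mg/kg as a suspension in 5% Tween 80/Oraplus. Plasma was sampled for up to 8 h, and AUC0-∞ was reported in ng·h/mL.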

[13] = tested on: Rattus norvegicus; test: Inhibition of capsaicin-induced flinching in rat at 10 mg/kg, po up to 8 hrs; assay type: functional, organism-based; design: dose 10 mg/kg
How it was run: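 Rats given 10 mg/kg orally; capsaicin-induced flinching challenged at intervals up to 8 h after dosing.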

[14] = species on record: Rattus norvegicus; test: Reduction of thermal hyperalgesia in rat model of CFA-induced inflammation in assessed as minimum effective dose; assay type: functional; conditions: read-out: MED
How it was run: (§3)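 Complete Freund's adjuvant injected to induce inflammatory thermal hyperalgesia in rats; oral dose-response, minimum effective dose determined, with corresponding plasma level measured.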

[15] = species on record: Rattus norvegicus; test: Plasma concentration in rat model of CFA-induced inflammation; assay type: ADME, organism-based; conditions: in vivo; how it was run: as §3
[16] = Clearance in Sprague-Dawley rat at 1 mg/kg, iv after 72 hrs; assay type: ADME, organism-based; design: dose 1 mg/kg, route intravenous; conditions: in vivo
[17] = Volume of distribution at steady state in Sprague-Dawley rat at 1 mg/kg, iv after 72 hrs; assay type: ADME, organism-based; design: dose 1 mg/kg, route intravenous; conditions: in vivo, read-out: Vss
[18] = Half life in Sprague-Dawley rat at 1 mg/kg, iv after 72 hrs; assay type: ADME, organism-based; design: dose 1 mg/kg, route intravenous; conditions: in vivo
[19] = Clearance in dog at 1 mg/kg, iv; assay type: ADME, organism-based, Canis lupus familiaris; design: dose 1 mg/kg, route intravenous; conditions: in vivo
How it was run: (§4)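 Fed male animals given 1 mg/kg intravenously in 80% PEG-400/H₂O.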

[20] = Volume of distribution at steady state in dog at 1 mg/kg, iv; assay type: ADME, organism-based, Canis lupus familiaris; design: dose 1 mg/kg, route intravenous; conditions: in vivo, read-out: Vss; how it was run: as §4
[21] = Half life in dog at 1 mg/kg, iv; assay type: ADME, organism-based, Canis lupus familiaris; design: dose 1 mg/kg, route intravenous; conditions: in vivo; how it was run: as §4
[22] = Oral bioavailability in dog at 3 mg/kg; assay type: ADME, organism-based, Canis lupus familiaris; conditions: in vivo
How it was run: (§5)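 Fasted male animals dosed orally at 3 mg/kg, vehicle 10% Pluronic F108 in either Oraplus or H₂O.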

[23] = Clearance in monkey at 1 mg/kg, iv; assay type: ADME, organism-based, Macaca mulatta; design: dose 1 mg/kg, route intravenous; conditions: rhesus monkey, in vivo; how it was run: as §4
[24] = Volume of distribution at steady state in monkey at 1 mg/kg, iv; assay type: ADME, organism-based, Macaca mulatta; design: dose 1 mg/kg, route intravenous; conditions: rhesus monkey, in vivo, read-out: Vss; how it was run: as §4
[25] = Half life in monkey at 1 mg/kg, iv; assay type: ADME, organism-based, Macaca mulatta; design: dose 1 mg/kg, route intravenous; conditions: rhesus monkey, in vivo; how it was run: as §4
[26] = Oral bioavailability in monkey at 3 mg/kg; assay type: ADME, organism-based, Macaca mulatta; conditions: rhesus monkey, in vivo; how it was run: as §5
[27] = tested on: Rattus norvegicus; test: Suppression of capsaicin-evoked paw flinching in orally dosed rat; assay type: functional; conditions: po
[28] = species on record: Rattus norvegicus; test: Plasma concentration in rat with capsaicin-evoked paw flinching; assay type: ADME, organism-based; conditions: in vivo

CCC(c1ccccc1)N1CCN(c2cc(Oc3cccc4sc(NC(C)=O)nc34)ncn2)CC1 (centres undefined)
solubility [1]: ≥ 200 µg/mL

CC(=O)Nc1nc2c(Oc3cc(C4=CCC(C(F)(F)F)CC4)ncn3)cccc2s1 (centres undefined)
IC50 [2]: 27 nM
IC50 [3]: 2.4 nM
solubility [1]: 13 µg/mL (≈ 29.9 µM)

CC(=O)Nc1nc2c(Oc3cc(N4CCOCC4)ncn3)cccc2s1
IC50 [2]: > 4000 nM
IC50 [3]: > 4000 nM
solubility [1]: 32 µg/mL (≈ 86.2 µM)

CC(=O)Nc1nc2c(Oc3cc(N4CCN(Cc5ccccc5)CC4)ncn3)cccc2s1
solubility [1]: ≥ 200 µg/mL

CC(=O)Nc1nc2c(Oc3cc(N4CCN(C(C)(C)C)CC4)ncn3)cccc2s1
IC50 [2]: 1500 nM
IC50 [3]: > 4000 nM
solubility [1]: ≥ 200 µg/mL

CC(=O)Nc1nc2c(Oc3cc(N4CCN(C(C)c5ccc(F)cc5)CC4)ncn3)cccc2s1 (centres undefined)
solubility [1]: ≥ 200 µg/mL
clearance [4]: 18.3 mL/min/kg
AUC(0-inf) [5]: 1000 ng·h/mL
Vd [6]: 2.9 L/kg
half-life [7]: 2.4 h
AUC(0-inf) [8]: 1800 ng·h/mL
bioavailability [9]: 35%
solubility [10]: 5 µg/mL (≈ 10.2 µM)
solubility [11]: 34 µg/mL (≈ 69 µM)

CC(=O)Nc1nc2c(Oc3cc(N4CCN(c5ccccc5)CC4)ncn3)cccc2s1
solubility [1]: 1.5 µg/mL (≈ 3.36 µM)
clearance [4]: 16.7 mL/min/kg

CC(=O)Nc1nc2c(Oc3cc(-c4ccc(C(F)(F)F)cc4)ncn3)cccc2s1 [AMG-517]
solubility [1]: < 1 µg/mL
Vd [6]: 1.6 L/kg
AUC(0-inf) [12]: 12500 ng·h/mL
bioavailability [9]: 32%
solubility [10]: < 1 µg/mL

CC(=O)Nc1nc2c(Oc3cc(N4CCN(C(C)(C)c5ccccc5)CC4)ncn3)cccc2s1
solubility [1]: ≥ 200 µg/mL

CC(=O)Nc1nc2c(Oc3cc(N4CCN(C(C)c5cccc(F)c5)CC4)ncn3)cccc2s1 (centres undefined)
solubility [1]: ≥ 200 µg/mL
clearance [4]: 53.3 mL/min/kg

CC(=O)Nc1nc2c(Oc3cc(N4CCN([C@H](C)c5ccc(F)cc5)CC4)ncn3)cccc2s1
Activity [13]: Active
minimal effective dose [14]: 1 mg/kg
Cp [15]: 70 ng/mL
clearance [16]: 13.8 mL/min/kg
Vd [17]: 2.6 L/kg
half-life [18]: 3.8 h
solubility [1]: ≥ 200 µg/mL
clearance [4]: 13.3 mL/min/kg
AUC(0-inf) [5]: 1200 ng·h/mL
Vd [6]: 2.8 L/kg
half-life [7]: 2.7 h
AUC(0-inf) [8]: 3100 ng·h/mL
bioavailability [9]: 51%
solubility [10]: 7 µg/mL (≈ 14.2 µM)
solubility [11]: 64 µg/mL (≈ 130 µM)
clearance [19]: 40 mL/min/kg
Vd [20]: 4 L/kg
half-life [21]: 2.7 h
bioavailability [22]: 83%
clearance [23]: 6.67 mL/min/kg
Vd [24]: 0.9 L/kg
half-life [25]: 3.2 h
bioavailability [26]: 12%
ED50 [27]: 1.9 mg/kg
Cp [28]: 128 ng/mL

CC(=O)Nc1nc2c(Oc3cc(N4CCN(C(C)c5ccccc5F)CC4)ncn3)cccc2s1 (centres undefined)
solubility [1]: ≥ 200 µg/mL
clearance [4]: 50 mL/min/kg

COc1ccc(C(C)N2CCN(c3cc(Oc4cccc5sc(NC(C)=O)nc45)ncn3)CC2)cc1 (centres undefined)
solubility [1]: ≥ 200 µg/mL

CC(=O)Nc1nc2c(Oc3cc(N4CCC(C(F)(F)F)CC4)ncn3)cccc2s1
IC50 [2]: 330 nM
IC50 [3]: 19 nM
solubility [1]: 9 µg/mL (≈ 20.6 µM)

CC(=O)Nc1nc2c(Oc3cc(N4CCN(C(C)c5ccc(C(F)(F)F)cc5)CC4)ncn3)cccc2s1 (centres undefined)
IC50 [2]: 5 nM
IC50 [3]: 1.8 nM
solubility [1]: ≥ 200 µg/mL
clearance [4]: 23.3 mL/min/kg
AUC(0-inf) [5]: 720 ng·h/mL
Vd [6]: 4.5 L/kg
half-life [7]: 2.7 h
AUC(0-inf) [8]: 120 ng·h/mL
bioavailability [9]: 3%
solubility [10]: 5 µg/mL (≈ 9.22 µM)
solubility [11]: 121 µg/mL (≈ 223 µM)

CC(=O)Nc1nc2c(Oc3cc(N4CCNCC4)ncn3)cccc2s1
IC50 [2]: > 4000 nM
IC50 [3]: > 4000 nM
solubility [1]: 173 µg/mL (≈ 467 µM)

CC(=O)Nc1nc2c(Oc3cc(C4CCC(C(F)(F)F)CC4)ncn3)cccc2s1 (centres undefined)
IC50 [2]: 350 nM
IC50 [3]: 10 nM
solubility [1]: 5 µg/mL (≈ 11.5 µM)

CC(=O)Nc1nc2c(Oc3cc(N4CCN(C(c5ccccc5)c5ccccc5)CC4)ncn3)cccc2s1
solubility [1]: 46 µg/mL (≈ 85.7 µM)

CC(=O)Nc1nc2c(Oc3cc(N4CCN([C@@H](C)c5ccc(F)cc5)CC4)ncn3)cccc2s1
solubility [1]: ≥ 200 µg/mL
clearance [4]: 30 mL/min/kg
AUC(0-inf) [5]: 550 ng·h/mL
Vd [6]: 5.7 L/kg
half-life [7]: 2.5 h
AUC(0-inf) [8]: 2550 ng·h/mL
bioavailability [9]: 93%
solubility [10]: 31 µg/mL (≈ 62.9 µM)
solubility [11]: 121 µg/mL (≈ 246 µM)

CC(=O)Nc1nc2c(Oc3cc(N4CCN(CC(F)(F)F)CC4)ncn3)cccc2s1
IC50 [2]: 380 nM
IC50 [3]: 120 nM
solubility [1]: ≥ 200 µg/mL

CC(=O)Nc1nc2c(Oc3cc(N4CCN(CCc5ccccc5)CC4)ncn3)cccc2s1
solubility [1]: ≥ 200 µg/mL

CC(=O)Nc1nc2c(Oc3cc(N4CCN(C(C)c5ccccc5)CC4)ncn3)cccc2s1 (centres undefined)
solubility [1]: ≥ 200 µg/mL
clearance [4]: 65 mL/min/kg

CC(=O)Nc1nc2c(Oc3cc(N4CCN(C(C)C)CC4)ncn3)cccc2s1
solubility [1]: ≥ 200 µg/mL

CC(=O)Nc1nc2c(Oc3cc(N4CCN(CC(C)(C)C)CC4)ncn3)cccc2s1
IC50 [2]: 3 nM
IC50 [3]: 5 nM
solubility [1]: ≥ 200 µg/mL
clearance [4]: 25 mL/min/kg
